Results: ChEMBL document CHEMBL5674882, “Benzolactam-related compounds promote apoptosis of HIV-infected human cells via protein kinase C-induced HIV latency reversal” (J Biol Chem, 2019)
Calls of active or inactive are those of the source. The calls are words filed in the database; no cut-off is given here.

Columns and labels:
[1] = biological target: T1, Protein kinase C (PKC) (Homo sapiens) (UniProt O94806+P41743+P17252+P05129+Q05655+P05771+Q05513+Q02156+P24723+Q15139+Q04759); test: Activation of PKC in CCL19-induced human CD4+ T-cells infected with latent HIV-1 assessed as reversal of HIV-1 latency by measuring increase in p24 antigen level at 2 uM incubated for 48 hrs in presence of 100 nM PMA by chemiluminescent enzyme immunoassay; type: cell-based; details: CD4+ T cell, filed as activator
[2] = biological target: T1, Protein kinase C (PKC) (Homo sapiens); test: Activation of PKC in human ACH-2 cells infected with latent HIV-1 assessed as reversal of HIV-1 latency by measuring increase in p24 antigen level at 1 to 10000 nM incubated for 48 hrs by chemiluminescent enzyme immunoassay; type: cell-based; details: ACH-2 cell line, dose 1-10000 nM
Procedure, shortened: (§1)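 ACH-2 or U1 cells (5 × 10^5 cells/ml) incubated 48 h with graded drug concentrations. Supernatant p24 antigen measured by automated chemiluminescent immunoassay. EC50 calculated taking the maximum response with excess PMA as 100%. Means ± S.D. of three independent experiments.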

[3] = biological target: T1, Protein kinase C (PKC) (Homo sapiens); test: Activation of PKC in human U1 cells infected with latent HIV-1 assessed as reversal of HIV-1 latency by measuring increase in p24 antigen level at 1 to 10000 nM incubated for 48 hrs by chemiluminescent enzyme immunoassay; type: cell-based; details: dose 1-10000 nM; procedure, shortened: as §1
[4] = biological target: Protein kinase C (PKC); test: Activation of PKC in human ACH-2 cells infected with latent HIV-1 assessed as reversal of HIV-1 latency by measuring increase in p24 antigen level incubated for 48 hrs by chemiluminescent enzyme immunoassay; type: cell-based; details: ach-2 cell line
[5] = Toxicity in human U-937 cells assessed as reduction in cell viability after 48 hrs by WST8 assay; type: cell-based
Procedure, shortened: (§2)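 Parental, uninfected lines (A3.01 for ACH-2, U937 for U1) at 5 × 10^5 cells/ml cultured with or without drug. Viable cells read at 48 h (day 2) and expressed as % of untreated control. CC50 taken as the concentration lowering viability by 50%.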

[6] = Toxicity in human A3.01 cells assessed as reduction in cell viability after 48 hrs by WST8 assay; type: cell-based; procedure, shortened: as §2
[7] = biological target: Protein kinase C (PKC); test: Activation of PKC in human U1 cells infected with latent HIV-1 assessed as reversal of HIV-1 latency by measuring increase in p24 antigen level incubated for 48 hrs by chemiluminescent enzyme immunoassay; type: cell-based
[8] = Toxicity in human PBMC assessed as reduction in cell viability after 5 days by WST8 assay; type: cell-based; details: time 5 day
Procedure, shortened: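 PBMC from a healthy donor exposed to drug, with viability determined at day 5. CC50 is the concentration reducing viability by 50%.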

[9] = tested on: U1; test: Induction of apoptosis in human U1 cells assessed as caspase-3 activation at 1 uM incubated for 24 hrs by flow cytometry; type: functional
Procedure, shortened: (§3)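 Cells fixed in 1% paraformaldehyde, permeabilized, stained 30 min on ice with anti-active caspase-3 mAb, and analysed by flow cytometry. Three independent experiments.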

[10] = tested on: U1; test: Induction of apoptosis in human U1 cells at 1 uM incubated for 48 hrs by propidium iodide/annexin-V staining based flow cytometry (reference value: 3.16%); type: functional
[11] = tested on: J-Lat 6.3 (Homo sapiens); test: Induction of apoptosis in human J-Lat 6.3 cells at 1 uM incubated for 48 hrs after pre-incubated for 2 hrs with 20 uM caspase inhibitor Q-VD-Oph by propidium iodide/annexin-V staining based flow cytometry
[12] = biological target: T1, Protein kinase C (PKC) (Homo sapiens); test: Activation of PKC in human J-Lat 6.3 cells infected with latent HIV-1 assessed as reversal of HIV-1 latency by measuring increase of GFP-positive cells at 10 uM in presence of pan-PKC inhibitor Go-6983 incubated for 24 hrs by flow cytometry; type: cell-based
Procedure, shortened: (§4)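 J-Lat 6.3 cells pretreated 3 h with a PKC inhibitor: Gö 6983 1 µM, Gö 6976 1 µM, GF 109203X 1 µM, PKCθ/δ inhibitor 10 µM, or Rottlerin 1 µM. Then exposed to 10 µM compound for 24 h; GFP-positive cells counted by flow cytometry. Mean ± S.D.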

[13] = tested on: ACH-2 cell line; test: Induction of apoptosis in human ACH-2 cells at 1 uM incubated for 48 hrs after pre-incubated for 2 hrs with 20 uM caspase inhibitor Q-VD-Oph by propidium iodide/annexin-V staining based flow cytometry; type: functional, cell-based
Procedure, shortened: (§5)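 ACH-2 or U1 cells pretreated 2 h with 20 µM pan-caspase inhibitor Q-VD-Oph, then exposed to 1 µM compound for 48 h. Annexin-V/PI staining by flow cytometry; apoptotic proportions compared with and without Q-VD-Oph. Mean ± S.D.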

[14] = Induction of apoptosis in human CEM A3.01 cells assessed as caspase-3 activation at 1 uM incubated for 24 hrs by flow cytometry; type: functional; procedure, shortened: as §3
[15] = biological target: T1, Protein kinase C (PKC) (Homo sapiens); test: Activation of PKC in human J-Lat 6.3 cells infected with latent HIV-1 assessed as reversal of HIV-1 latency by measuring increase of GFP-positive cells at 10 uM in presence of PKC theta/delta/epsilon/eta inhibitor PKCtheta/delta inhibitor incubated for 24 hrs by flow cytometry; type: cell-based; procedure, shortened: as §4
[16] = biological target: T1, Protein kinase C (PKC) (Homo sapiens); test: Activation of PKC in human J-Lat 6.3 cells infected with latent HIV-1 assessed as reversal of HIV-1 latency by measuring increase of GFP-positive cells at 10 uM in presence of PKC delta inhibitor Rottlerin incubated for 24 hrs by flow cytometry; type: cell-based; procedure, shortened: as §4
[17] = tested on: ACH-2 cell line; test: Induction of apoptosis in human ACH-2 cells assessed as cleaved-PARP level at 1 uM incubated for 24 hrs by flow cytometry (reference value: 1.64%); type: functional
Procedure, shortened: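 Cells fixed, permeabilized, stained on ice with anti-cleaved PARP (Asp-214) mAb; % cleaved-PARP cells by flow cytometry. Means ± S.D. of three independent experiments.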

[18] = tested on: J-Lat 6.3; test: Induction of apoptosis in human J-Lat 6.3 cells assessed as caspase-3 activation at 1 uM incubated for 24 hrs by flow cytometry (reference value: 2.43%); type: functional; procedure, shortened: as §3
[19] = tested on: U1; test: Induction of apoptosis in human U1 cells assessed as caspase-3 activation at 1 uM incubated for 24 hrs by flow cytometry (reference value: 1.86%); type: functional; procedure, shortened: as §3
[20] = tested on: ACH-2 cell line; test: Induction of apoptosis in human ACH-2 cells at 1 uM after 48 hrs by PI/annexin-V staining based flow cytometry; type: functional
[21] = tested on: ACH-2 cell line; test: Induction of apoptosis in human ACH-2 cells assessed as caspase-3 activation at 1 uM incubated for 24 hrs by flow cytometry; type: functional; procedure, shortened: as §3
[22] = biological target: T1, Protein kinase C (PKC) (Homo sapiens); test: Activation of PKC in human J-Lat 6.3 cells infected with latent HIV-1 assessed as reversal of HIV-1 latency by measuring increase of GFP-positive cells at 10 uM in presence of PKC alpha/beta/gamma inhibitor GF109203X incubated for 24 hrs by flow cytometry; type: cell-based; procedure, shortened: as §4
[23] = tested on: U-937; test: Induction of apoptosis in human U-937 cells assessed as caspase-3 activation at 1 uM incubated for 24 hrs by flow cytometry; type: functional; procedure, shortened: as §3
[24] = biological target: T1, Protein kinase C (PKC) (Homo sapiens); test: Activation of PKC in human J-Lat 6.3 cells infected with latent HIV-1 assessed as reversal of HIV-1 latency by measuring increase of GFP-positive cells at 10 uM in presence of PKC alpha/beta inhibitor Go-6976 incubated for 24 hrs by flow cytometry; type: cell-based; procedure, shortened: as §4
[25] = tested on: J-Lat 6.3; test: Induction of apoptosis in human J-Lat 6.3 cells at 1 uM incubated for 48 hrs by propidium iodide/annexin-V staining based flow cytometry (reference value: 3.16%); type: functional
[26] = tested on: U1; test: Induction of apoptosis in human U1 cells at 1 uM incubated for 48 hrs after pre-incubated for 2 hrs with 20 uM caspase inhibitor Q-VD-Oph by propidium iodide/annexin-V staining based flow cytometry; type: functional, cell-based; procedure, shortened: as §5
[27] = tested on: J-Lat 6.3; test: Induction of apoptosis in human J-Lat 6.3 cells assessed as caspase-3 activation at 1 uM incubated for 24 hrs by flow cytometry; type: functional; procedure, shortened: as §3
[28] = tested on: Jurkat; test: Induction of apoptosis in human Jurkat cells assessed as caspase-3 activation at 1 uM incubated for 24 hrs by flow cytometry; type: functional; procedure, shortened: as §3
[29] = tested on: U1; test: Induction of apoptosis in human U1 cells at 1 uM after 48 hrs by PI/annexin-V staining based flow cytometry; type: functional
[30] = tested on: ACH-2 cell line; test: Induction of apoptosis in human ACH-2 cells at 1 uM incubated for 48 hrs by propidium iodide/annexin-V staining based flow cytometry (reference value: 3.16%); type: functional
[31] = Toxicity in human CD4+ T-cells assessed as increase in ratio of CD69+ cells incubated for 24 hrs by flow cytometry; type: cell-based; details: cd4+ t cell
Procedure, shortened: (§6)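 Primary CD4+ T-cells from healthy donors treated with drug for 24 h. Cells stained with anti-CD25 and anti-CD69 antibodies (plus CD3, CD4, HLA-DR) for 30 min on ice, then marker-positive proportions quantified by flow cytometry.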

[32] = Toxicity in human CD4+ T-cells assessed as increase in ratio of CD25+ cells incubated for 24 hrs by flow cytometry; type: cell-based; details: cd4+ t cell; procedure, shortened: as §6

SMILES | EC50 [4] [µM] | Activity ([2]; filed as activator) | Activity ([3]; filed as activator) | CC50 at 48 h [5] [µM] | CC50 at 48 h [6] [µM] | EC50 [7] [µM] | CC50 at 120 h [8] [µM] | Activity [9] [%] | Activity [10] [%] | Activity [11] | Activity [13] | Activity [14] [%] | Activity [17] [%] | Activity [18] [%] | Activity [19] [%] | Activity [20] [%] | Activity [21] [%] | Activity [23] [%] | Activity [25] [%] | Activity [26] | also measured
C[C@H](CCC(=O)O)C[C@H](C)C[C@H](C)C(=O)/C=C(\O)[C@H](C)C[C@H](C)C/C=C/[C@@H](C)[C@@H](O)[C@@H](C)[C@@H](O)C[C@@H]1CC[C@@](C)([C@H]2CC[C@@](C)([C@@H](C)O)O2)O1 | – | – | – | – | – | – | – | – | – | – | – | – | – | – | – | – | – | – | – | – | Activity [1]: Active
CCCCCCCCCCc1ccc2c(c1)N(C)[C@@H](C(C)C)C(=O)N[C@H](CO)CC2 | – | – | – | – | – | – | – | – | – | – | – | – | – | – | – | – | – | – | – | – | Activity [2]: inactive; Activity [3]: inactive
CC(C)[C@H]1C(=O)N[C@H](CO)Cc2cc3c(cc2N1C)C(C)(C)CCC3(C)C | 2.91 | Active | Active | 22.9 | 19.5 | 9.89 | 65.8 | – | – | – | – | – | – | – | – | – | – | – | – | – | –
CC(C)[C@@H]1C(=O)N[C@H](CO)Cc2cc3c(cc2N1C)C(C)(C)CCC3(C)C | – | – | – | – | – | – | – | – | – | – | – | – | – | – | – | – | – | – | – | – | Activity [2]: inactive; Activity [3]: inactive
CCCCCCCCCCc1ccc2c(c1)N(C)[C@H](C(C)C)C(=O)N[C@H](CO)CC2 | 1.54 | Active | Active | > 100 | > 100 | 4 | > 100 | – | – | – | – | – | – | – | – | – | – | – | – | – | –
CCCCCCCCCCc1ccc2c(c1)N(C)[C@H](C(C)C)C(=O)N[C@H](CO)C2 | 0.43 | Active | Active | 39.2 | 17.8 | 2.33 | 18.9 | 8.42 | 5.9 | inactive | inactive | 1.26 | 10 | 4.35 | 4.66 | 20.4 | 11.5 | 0.127 | 7.95 | inactive | Activity [12]: inactive; Activity [15]: inactive; Activity [16]: inactive; Activity [22]: inactive; Activity [24]: inactive; Activity [27]: 2.25%; Activity [28]: 0.587%; Activity [29]: 6.1%; Activity [30]: 18.2%
CC(C)[C@H]1C(=O)N[C@H](CO)Cc2c[nH]c3cccc(c23)N1C [INDOLACTUM] | 0.047 | Active | Active | > 100 | > 100 | 0.36 | > 100 | 30.5 | 17.7 | inactive | inactive | 2.69 | 24.2 | 22.2 | 7.82 | 47.1 | 24.2 | 0.584 | 15.7 | inactive | Activity [12]: inactive; Activity [15]: inactive; Activity [16]: inactive; Activity [22]: inactive; Activity [24]: inactive; Activity [27]: 14.1%; Activity [28]: 1.72%; Activity [29]: 18%; Activity [30]: 45.1%
CC(=O)O[C@@]12C[C@@H](C)[C@@]3(O)[C@@H](C=C(CO)C[C@]4(O)C(=O)C(C)=C[C@@H]34)[C@@H]1C2(C)C [PROSTRATIN] | – | – | – | > 100 | > 100 | – | > 100 | 29.9 | 12.7 | inactive | inactive | 1.06 | 15.2 | 15.6 | 7.83 | 37.7 | 14 | 0.307 | 13.7 | inactive | Activity [31]: Non-Toxic; Activity [32]: Non-Toxic; Activity [27]: 8.66%; Activity [28]: 1.47%; Activity [29]: 14.1%; Activity [30]: 34.7%
